Experimental data: ChEMBL document CHEMBL4513216, “Probing the Open Global Health Chemical Diversity Library for Multistage-Active Starting Points for Next-Generation Antimalarials” (ACS Infect Dis, 2020)

Test: Toxicity liver stage against HepG2, at 10uM
Type: cell-based
Set-up: test concentration 10 uM, cell line HepG2-A16-CD81EGFP
Conditions: human, HepG2-A16-CD81EGFP cells; read-out: INHIBITION
Summary of the method: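 Uninfected HepG2-A16-CD81EGFP cells, 3 × 10^3 per well, 1536-well, plated on prespotted compound at 10 μM final, parasite-free screening media added to match infected plates; puromycin 10 μM positive, DMSO 0.5% negative; run in parallel with 48 h PbLuc assay at 37 °C, 5% CO2; viability by CellTiter-Glo luminescence, normalized to controls.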

Point of comparison: `NC(=O)CCNCc1c(Cl)cccc1N1CCCC1`, cytotoxicity at 10 µM 8.15%. Against it:
- Oc1ccccc1CN1C[C@H](O)C[C@H]1c1nc(Cc2ccccc2)no1 — lower, -4.82%
- CN1CCC(N(C)C(=O)Nc2ccc(Cl)cc2)CC1 — lower, -0.211%
- Cc1occc(=O)c1OCC(=O)N1CCN(c2cccc(Cl)c2)CC1 — lower, -1.18%
- CC(C)n1cnc2ccc(NC(=O)CCCn3cccn3)cc2c1=O — lower, -10.6%
- Cn1nc(-c2ccccc2NC(=O)c2cncc(Br)c2)ccc1=O — lower, 0.461%
- O=C(CC1CC1)NC1CCc2c(ccc(=O)n2CC2CC2)C1 (stereo unspecified) — lower, 6.34%
- CN(Cc1ccncc1)C1CC2(CCN(C(=O)c3ccnnc3)CC2)C1 — lower, -5.45%
- CC1=N[C@@]2(CC[C@@H]3CN(C(=O)NCC(C)C)C[C@@H]32)C(=O)N1C — lower, 5.01%
- O=C1NC(c2ccccc2)=N[C@@]12CC[C@@H]1CN(Cc3ccoc3)C[C@@H]12 — lower, 5.22%
- COCC1CN(Cc2cc(C)on2)Cc2cn(CC3CC3)nc21 (stereo unspecified) — higher, 8.91%
- O=C(c1cccs1)N1CC(C(=O)N2CCCC2)C2(CCOCC2)C1 (stereo unspecified) — lower, -2.64%
- O=C(Nc1ccccc1)C1CN(Cc2nccs2)CC12CCOCC2 (stereo unspecified) — lower, 1.61%
- Cc1[nH]/c(=N/C(=O)Cn2nc(N3CCOCC3)ccc2=O)sc1C — lower, 1.81%
- Cc1ccc(Cn2c(=O)[nH]c3cccnc3c2=O)cc1 — lower, 1.61%
- O=c1[nH]c(N2CCCCC2)nc2nccc(-c3ccc4c(c3)OCO4)c12 — higher, 9.54%
- c1ccc(C[C@H]2[C@H](N3CCOCC3)CCN2Cc2cccnc2)cc1 — lower, -4.34%
- Cc1ccc(NC(=O)c2n[nH]c(-n3cnnc3)n2)cc1 — lower, 6.33%
- CCOC(=O)CNC(=O)c1cc(-c2ccccc2)nc2ncnn12 — lower, -5.75%
- CN(CC1(O)CCN(c2ccnc3ccncc23)CC1)C(=O)CCN — lower, -6.86%
- CNC(=O)C1CN(C)CCN1c1nc(C)cc(C)n1 (stereo unspecified) — higher, 15.3%
- CC(=O)N[C@@H]1CN(C(=O)Cc2coc3cc(C)ccc23)C[C@H]1O — lower, 5.84%
- COc1ccc(-c2cc3nc([C@H](C)NC(=O)C4CC4)nn3cn2)cc1 — lower, -27%
- COc1ccc(CNc2ncc(-c3cc(C)no3)c(C(C)C)n2)cc1 — lower, 2.73%
- O=C(NC1CCCc2nc(N3CCOCC3)ncc21)C1CCCC1 (stereo unspecified) — lower, -2.3%
- CC(NCCCN1CCCC1=O)c1cc(Br)ccc1F (stereo unspecified) — lower, 1.63%
- CCN(CC1CCOC1)S(=O)(=O)Cc1cc(Cl)ccc1OC (stereo unspecified) — lower, 3.1%
- CCC(C)NC(=O)c1sccc1-n1cnnn1 (stereo unspecified) — lower, 5.45%
- O=C1CCC(=O)N1CCn1nnc(-c2cccc(Cl)c2)n1 — lower, -5.05%
- CC(C)Cc1nc(C[S+]([O-])CC(=O)NCc2ccccc2)no1 (stereo unspecified) — lower, -6.45%
- CCC(=O)NCC(=O)NC(C)c1ccc(OCCC(C)C)cc1 (stereo unspecified) — lower, 7.89%
- CC(C)Nc1ncccc1C(=O)NC1CC(=O)N(CC(F)(F)F)C1 (stereo unspecified) — lower, -1.54%
- N#Cc1ccc(CN2CCN(c3cncc(Cl)n3)CC2=O)cc1 — lower, 7.55%
- CC(NC(=O)N1CCCN(C)CC1)c1ccc(S(N)(=O)=O)cc1 (stereo unspecified) — lower, -11.7%
- COC(=O)c1oc(CNC(C)(C)c2ccc3c(c2)OCCO3)cc1C — lower, 5.36%
- Cc1nc(-c2ccco2)ccc1C(=O)NCC(=O)N1CCCCC1 — lower, -7.76%
- CN1CCC(C(=O)N2CCN(Cc3cccc(Cl)c3)CC2)CC1=O (stereo unspecified) — lower, 5.44%
- CN(C)CCOc1ccc(CNC(=O)c2cccc(Cl)c2Cl)cc1 — higher, 15.5%
- CC(c1ccc(Cl)cc1)N1CCN(CCCS(C)(=O)=O)CC1 (stereo unspecified) — lower, -8.73%
- N#Cc1cc(NC(=O)c2ccccn2)ccc1N1CCC(O)CC1 — lower, 0.73%
- Cc1nc(CN2CCC(CNC(=O)C3CCOC3)CC2)oc1C (stereo unspecified) — lower, 0.0966%
- CCCc1cc(NC2CCc3nc(C(C)C)nn3C2)n2ncnc2n1 (stereo unspecified) — lower, -1.41%
- O=C(C(CNCc1ccccn1)c1ccccc1)N1CCOCC1 (stereo unspecified) — lower, 0.983%
- NC(=O)NC(=O)CCN1CCCC1c1nc(C2CCCCC2)co1 (stereo unspecified) — lower, 5.33%
- Cc1nc2n(n1)CC(Nc1ccnc(-c3ccccc3)n1)CC2 (stereo unspecified) — lower, 3.43%
- O=C(Nc1cccc(CN2CCC(CO)CC2)c1)c1cc(Cl)c[nH]1 — lower, -150%
- COCCn1ccc(NC(=O)Nc2ccncc2)n1 — lower, 4.49%
- CCOc1cccc(C(=O)NCCC(=O)NCc2ccncc2)c1 — lower, 0.961%
- Cc1noc(C(C)N2CCN(c3ccc(C#N)cn3)CC2)n1 (stereo unspecified) — lower, -0.871%
- Cc1nc(C)n(CC2CCCCN2CC(=O)NCc2ccccn2)n1 (stereo unspecified) — lower, 2.07%
- O=C(CCc1ccsc1)N1CCCC(N2CCNC2=O)C1 (stereo unspecified) — lower, -5.7%
- c1ccc(-c2cnc(CN(Cc3cccnc3)CC3CCCO3)o2)cc1 (stereo unspecified) — higher, 17.5%
- Cc1nnc(NCCC(=O)N(C)Cc2ccccc2)c(C#N)c1C — lower, -1.04%
- Cc1n[nH]c(C2CN(C(=O)c3ccc(=O)n(C)c3)CCO2)n1 (stereo unspecified) — lower, 3.75%
- CCC(=O)N1CCN(C(=O)Nc2ccccc2-c2cccs2)CC1 — lower, -3.21%
- CNS(=O)(=O)CC(=O)N(Cc1c(F)cccc1F)C1CCCC1 — lower, -1.98%
- CCOc1ncccc1C(=O)Nc1c(C)cnn1CC1CC1 — lower, 1.62%
- Cc1oc(-c2ccccc2)nc1CC(=O)NC1=NCCS1 — lower, 0.898%
- Cc1cc(C)cc(OCC(=O)N2CCC2)c1 — lower, 2.01%
- CN(C)CC(=O)N1CCN(c2cc(N3CCCC3CO)ncn2)CC1 (stereo unspecified) — lower, -4.19%
- O=C(COc1ccccc1NCc1ccoc1)N1CCOCC1 — lower, 3.61%
- N#Cc1ccc(NC2CCN(Cc3ccccn3)CC2)c(F)c1 — lower, 0.109%
- CC(NC(=O)NCc1ccccn1)c1cccs1 (stereo unspecified) — lower, -14.4%
- O=C(CN1CCCNC1=O)N1CCCC(c2nccs2)C1 (stereo unspecified) — lower, -12.5%
- COc1ccc(CC(=O)N2CCCN(c3ccc(C#N)cc3)CC2)cc1 — lower, -1.95%
- COCCN(C)C(C(=O)O)c1ccc(Cl)c(F)c1 (stereo unspecified) — lower, -2.46%
- Cc1nccc(N[C@H]2CN(C(=O)C3(C#N)CCOCC3)C[C@@H]2C(C)C)n1 — higher, 9.81%
- O=C(CCc1nc(Cl)n[nH]1)N1C[C@@H](CN2CCCCC2)[C@@H](CO)C1 — lower, -0.104%
- CC(C)(CN1CCC2(CCOCC2)CC1)N1CCOCC1 — lower, -148%
- CN(C)C[C@H]1C[C@@H](CO)CN(C(=O)CCc2nc(Cl)n[nH]2)C1 — lower, -3.73%
- CCSc1ccc(C(=O)N2CC[C@](C)(O)[C@H](C)C2)s1 — lower, -12.2%
- Cc1cncc(C(=O)N2CCN(c3cnn(C)c(=O)c3)CC2)c1 — lower, -20.4%
- NC(=O)NCCC(=O)N1CCC(c2cc(Cc3ccccc3)n[nH]2)CC1 — lower, 1.5%
- O=S1(=O)C[C@@H]2[C@H](C1)N(Cc1ncc[nH]1)CCN2Cc1cccnc1 — lower, 0.875%
- CCNc1ccnc(NCC2CNCCO2)n1 (stereo unspecified) — lower, 3.71%
- COc1ccc(CCN2CC(NCc3ncc[nH]3)CC2=O)cc1 (stereo unspecified) — lower, 0.749%
- Fc1ccc(OC2CCN(CCn3cncn3)CC2)cc1 — lower, -5.92%
- Cc1cncc(C(=O)N2CCCC(O)(CN(C)C)CC2)c1 (stereo unspecified) — lower, 6.22%
- CCOCCn1nc(C)cc1C(=O)N1CC[C@](C)(O)C(C)(C)C1 — lower, 0.429%
- CCC(=O)Nc1cccc(OCC(=O)N(C)CCCC2CCCO2)c1 (stereo unspecified) — lower, -4.63%
- CN1C[C@@H](n2cnc(-c3ccccc3)c2-c2c[nH]cn2)C[C@H]1C(=O)O — lower, 0.791%
- CN1CC2(CCC1=O)CCN(CC[C@@H](O)c1ccccc1)CC2 — lower, -0.355%
- CCOc1ccc(C(=O)CCC(=O)NCc2cncn2CC)cc1C — lower, 0.902%
- CN(C)CCn1ccnc1C1CCN(C(=O)CCc2ccncc2)CC1 — lower, -9.67%
- CCc1cnc(NCC(C)Oc2cccnc2)nc1 (stereo unspecified) — lower, 0.977%
- Cc1nccn1CCC1CCCCN1C(=O)c1ccc2[nH]nnc2c1 (stereo unspecified) — higher, 19.9%
- CCn1cnnc1CNC(=O)N1CCN(c2cccc(C)c2)CC1 — lower, -3.42%
- O=C(c1cc2c(s1)CCOC2)N1CCCCC1Cn1cccn1 (stereo unspecified) — lower, -6.52%
- CCn1cc(NC(=O)NCC(c2cccc(OC)c2)N(C)C)cn1 (stereo unspecified) — lower, -7.25%
- O=C(Cc1ccc2c(c1)OCCO2)N1CCN(c2cnccn2)CC1 — lower, -11.8%
- COc1ccc(C2CCCN2Cc2nc3c(cnn3C)c(=O)[nH]2)cc1 (stereo unspecified) — lower, -9.77%
- CS(=O)(=O)NCCCN1CCCC1c1ccsc1 (stereo unspecified) — lower, 2.85%
- CCc1nnc(CN2CCOC(Cn3cccn3)C2)o1 (stereo unspecified) — lower, -8.15%
- O=C1C(NS(=O)(=O)c2cccc(F)c2)CCN1Cc1ccccc1 (stereo unspecified) — lower, -1.67%
- CCc1noc(C(C)N2CCN(C)CC2)n1 (stereo unspecified) — lower, -3.21%
- Cc1cnn(C2CCCN(C(=O)Cc3ccc(C#N)cc3)C2)c1 (stereo unspecified) — lower, -8.45%
- Cn1ncc(NCc2cccc(F)c2)c(Cl)c1=O — lower, -7.72%
- Cc1cc(C)n(CC2CCCN2C(=O)c2ccc(NC3CC3)nc2)n1 (stereo unspecified) — lower, 6.53%
- COCCc1noc(CN2CCCC2Cn2cc(C)cn2)n1 (stereo unspecified) — lower, -3.32%
- CC1(C)Cc2cc(-c3cncn3CCNC3CCS(=O)(=O)C3)ccc2O1 (stereo unspecified) — lower, 2.95%
- CN1CC(=O)N(c2ccsc2)CC12CCN(C(=O)N1CCCC1)C2 (stereo unspecified) — lower, -72.6%
- CN(C)C(=O)N1CCOCC2(CCN(c3ncccn3)C2)C1 (stereo unspecified) — lower, -9.17%
- Cc1nc(CN2CCC3(CCCN(Cc4ccoc4)C3)C2=O)cs1 (stereo unspecified) — lower, -0.142%
- COc1cc(CNC(C)Cn2cccn2)cc2c1OCCO2 (stereo unspecified) — lower, 1.67%
- CCN1CCN(C)C(=O)C12CCN(C(=O)Cc1ccccn1)CC2 — lower, 0.597%
- O=c1ccc2c(n1Cc1cccnc1)CCN(CC1CCOC1)CC2 (stereo unspecified) — lower, 8.13%
- CC[C@@H]1N(Cc2ccc(OC)cc2)CCC[C@]12CCC(=O)N2CCOC — higher, 14%
- CN1CC(=O)N(c2cccc(F)c2)CC12CCN(S(C)(=O)=O)C2 (stereo unspecified) — lower, 1.52%
- CC1N(c2cnn(C)c2)C(=O)COC12CCN(CC1CC1)CC2 (stereo unspecified) — lower, 3.68%
- CN(C)C(=O)[C@H]1C[C@H]2CN(c3ncccn3)C[C@@H]1O2 — lower, 6.1%
- Cc1noc(C)c1CN1C(=O)[C@@H]2CC[C@H]1CN(Cc1cccnc1N)C2 — higher, 19.7%
